Screens as filed in PubChem BioAssay.
HSV replic up: increases HSV replication in cells | HSV replication augmentation in cells, fold increase | maximum fold increase | actives 0.005% (n = 220,000) | AID 1956; in the data active = maximum fold increase above about 1.5; tested in PC3 cells
Rad51 HR inh: Rad51 (human) homologous recombination inhibition; actives 0.085% (n = 200,000); inhibition, % at 10 µM; AID 1385; hRad51 DNA strand exchange, fluorescence dequenching;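 active = inhibition above 40% at the single screening dose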;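 also: 0% = DMSO control wells and 100% = blanks with heterologous ssDNA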
Target sequence (Q06609 whole entry, looked up): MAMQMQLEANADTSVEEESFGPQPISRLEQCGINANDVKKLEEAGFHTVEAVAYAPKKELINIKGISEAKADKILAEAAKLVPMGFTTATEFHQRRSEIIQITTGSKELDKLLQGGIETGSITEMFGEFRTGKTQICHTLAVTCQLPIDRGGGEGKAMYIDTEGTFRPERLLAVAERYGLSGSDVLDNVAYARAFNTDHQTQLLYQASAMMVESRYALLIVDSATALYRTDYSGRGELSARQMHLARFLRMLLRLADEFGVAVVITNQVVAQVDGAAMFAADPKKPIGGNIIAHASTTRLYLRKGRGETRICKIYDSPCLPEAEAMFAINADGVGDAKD
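material = hRad51 filaments on single-stranded DNA | timing = filaments 15 min 37 °C, then compound 30 min | signal = FRET fluorescence dequenching, excitation 485 nm, emission 520 nm | benchmarks = control wells and blank wells on each plate | evaluation = percent inhibition relative to plate controls and blanks | compound = 10 µM final, single point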
HSF1 inh: HSF1 inhibition | NIH3T3-HGL HSE-luciferase, MG132-induced, luminescence 8 h; hits give low values | activity change, negative = inhibition, % at 7.5 µM (by protocol) | actives 0.77% (n = 300,000) | AID 2098;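 active = more than half of replicate wells show activity change below -50%, luminescence cut by over half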;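 also: luciferase reports HSF-1 transcriptional activity via heat shock element; 0% = median of DMSO wells and -100% = zero luminescence signal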
Hsp70 activator: switches on Hsp70 transcription; HeLa Hsp70 promoter luciferase reporter, luminescence; scaled: vehicle 0, proteasome-inhibitor control 100%; activation, % at 10 µM; actives 0.04% (n = 200,000); AID 1203;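 active = activation above the mean across all tested compounds plus 3 SD, cutoff set per campaign, cut at about 5.5% in these data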;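 also: 100% = MG132 at 30 µM as the positive control and 0% = DMSO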
HSF-1 act: increases HSF-1 driven luciferase reporter signal. actives 1.7% (n = 300,000). activation, % at 9 µM. NIH3T3-HGL HSF-1 luciferase reporter, MG132, 8 h; 100% = twice DMSO control signal. AID 504408;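 active = mean replicate activation of at least 50% with a set share of replicates each reaching 50%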;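 also: 0% = median of the neutral control wells and 100% = twice that signal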
Mdm2 ligase inh: Mdm2 E3 ligase (human) inhibition | Q00987 | signal enhancement, % at 5 µM | actives 0.11% (n = 210,000) | cell-based MDM2 ubiquitination luciferase reporter, 2 h; 0 = plate control, 100 = twice control, blank-subtracted;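 active = signal enhancement of 30% or more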;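 also: luminescence tracks abundance of the self-degrading MDM2-luciferase fusion protein; higher signal means inhibition of MDM2 E3 ligase activity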
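Assay system: stable mammalian line carrying autodegrading MDM2–luciferase fusion reporter; Input: 2000 cells in each well; Compound dosing: single-point 5 µM; Schedule: 2 h compound exposure at 37 °C; Signal: SteadyLite luciferase luminescence after 15 min room-temperature reagent incubation; Evaluation: % luminescence enhancement versus blank-corrected plate control mean; Benchmarks: plate controls and plate blanks.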
An asterisk follows results filed as active; i = inactive; ? = inconclusive; · = no result shown. Sampled rows, rich in hits. Any-hit rate of the full collection: about 2.6%.

SMILES	HSV replic up	Rad51 HR inh	HSF1 inh	Hsp70 activator	HSF-1 act	Mdm2 ligase inh
COc1cccc(C(=O)COC(=O)C(C)N2C(=O)C3C4C=CC(C4)C3C2=O)c1 (configuration not stated)	i	8.3	16.7	-0.1	57.2*	-20.2
O=C(O)c1ccccc1-c1nc2ccccc2[nH]1	i	6.6	21.0	-0.2	60.0*	-26.7
COc1ccc(N2C(=O)C(Cl)=C(Oc3cccc(OC)c3)C2=O)cc1	i	-4.6	69.9	-0.1	136.5*	4.7
CCCCCNc1nc(-c2ccccc2)cs1	i	7.2	18.9	-0.2	55.3*	-34.8
Cc1cccc(NC(=O)N2CCCCCC2)c1	·	·	9.5	·	2.2	·
COc1ccc(CNC(=O)COC(=O)C2CCC(C(C)(C)C)CC2)cc1 (configuration not stated)	i	4.8	2.4	-0.5	-6.8	-2.4
Cc1cnc(NC(=O)c2nn(C)cc2[N+](=O)[O-])s1	i	6.3	139.0	-0.2	150.1*	-27.1
COc1ccc(Cl)cc1NC(=O)CSc1nc2ccsc2c(=O)n1CC1CCC(C(=O)O)CC1 (configuration not stated)	·	·	-59.9*	·	-69.2	·
Cc1cc(/C=C2\SC(=S)N(C)C2=O)c(C)n1-c1ccccc1O	·	·	-38.3	·	-46.8	·
COc1ccc(/C=N/NC(=O)c2ccoc2C)cc1CN1CCN(c2ccc(F)cc2)CC1	·	·	10.4	·	22.3	·
Nc1nc(CSc2ncn(-c3ccccc3)n2)cs1	i	2.6	-85.5*	0.2	-88.1	-36.7
Cc1cc2oc(=O)cc(COC(=O)c3n[nH]c4ccccc34)c2cc1C	·	·	26.0	-0.2	51.4*	-17.4
C=CCn1c(C)cc(C(=O)CSc2nc(N)cc(N)n2)c1C	i	-6.3	26.7	-0.4	65.9*	-16.7
Cn1nc(C(=O)NCc2ccc(F)cc2)c2c1-c1ccccc1S(=O)(=O)C2	·	·	10.1	·	20.3	·
Cc1cccc(C)c1NC(=O)CN(C)C(=O)c1ccc2nc[nH]c2c1	·	·	-9.1	·	-12.3	·
COc1ccc(/C=N/NC(=O)c2cnccn2)cc1O	i	2.2	4.1	0.1	5.6	-11.1
Cn1c(/C=C/c2ccc(Cl)cc2)nc2ccccc2c1=O	·	·	32.8	·	45.7	·
Nc1nnn(-c2ccccc2)c1-c1ccccc1	·	·	2.1	·	4.2	·
COc1cccc(COc2cc3ccccc3nc2C)c1	i	6.0	9.0	0.3	7.4	-33.5
CC(C)(C)c1ccc(C(=O)NC(=S)N2CCOCC2)cc1	·	·	11.7	·	25.9	·
O=C(NCCC1=CCCCC1)c1ccc(Cl)cc1	i	-122.0	37.2	-0.3	59.0*	-29.9
COCCNC(=O)CCc1nnc(C2(c3ccc(Cl)cc3)CCC2)o1	i	-38.6	-56.1*	-0.2	-65.3	-7.4
Cc1nc(NC(=O)CSc2nc(N)cc(N)n2)sc1C	·	·	18.3	·	41.3	·
COC(=O)c1cccc(C(=O)N2CCCC(C(=O)c3ccccc3OC)C2)c1 (configuration not stated)	·	·	19.8	·	58.6*	·
CC/C(=N/N=C(/CC)c1ccc(O)cc1)c1ccc(O)cc1	·	·	-0.1	·	-20.0	·
SMILES	HSV replic up	Rad51 HR inh	HSF1 inh	Hsp70 activator	HSF-1 act	Mdm2 ligase inh
CCOc1ccc2nc(NC(=O)Nc3cccs3)sc2c1	i	0.2	50.3	-0.1	79.6*	·
CCN(Cc1ccc2c(c1)OCO2)C(=O)/C=C/c1cccc(Br)c1	·	·	-73.9*	·	-79.7	·
Cc1cc(/C=C(/C#N)c2cccc(Cl)c2)c(C)n1C	·	·	32.1	-0.2	67.1*	-1.7
S=C(NCc1ccco1)N1CCN(c2cccc(Cl)c2)CC1	i	·	44.3	0.0	54.2*	8.1
CC(C)(C)c1csc(NC(=O)c2cccs2)n1	i	-1.4	27.3	0.1	54.5*	-13.9
COc1ccccc1NC(=O)CN1C(=O)COc2ccc(S(=O)(=O)N3CCC(C)CC3)cc21	·	·	9.1	·	17.2	·
O=C(Nc1ccc(-c2nc3ccccc3o2)cc1)C1CCCO1 (configuration not stated)	i	-0.5	8.0	-0.1	27.8	-53.0
O=C(/C=C/c1cc([N+](=O)[O-])ccc1OC(F)F)Nc1cccc([N+](=O)[O-])c1	i	10.8	-73.2*	·	-79.1	·
CC(NC(=O)/C=C/c1ccco1)c1nc2ccccc2n1Cc1cccc(Cl)c1 (configuration not stated)	·	-4.1	37.7	-0.3	70.3*	-5.4
CCC(Cc1ccccc1)NC(=O)CCn1cccc1 (configuration not stated)	i	8.4	1.5	-0.6	-1.0	-16.9
CCOc1ccc(S(=O)(=O)n2cc(-c3ccc(F)cc3)c(N)n2)cc1	i	0.8	6.2	-0.2	14.5	-11.6
COc1ccccc1OCc1nnc(SCCN2CCOCC2)o1	i	1.4	20.6	0.2	58.2*	-16.2
O=C(Nc1nc2c(s1)COc1ccccc1-2)c1cccs1	i	3.8	4.4	-0.2	12.3	-18.6
CN(Cc1ccccc1)C(=S)NC(=O)c1ccccc1	i	-5.6	2.5	0.0	27.7	-3.6
S=C(NCCSCc1ccc(Cl)c(Cl)c1)Nc1ccccc1	i	-14.1	58.7	0.0	100.8*	·
CC(c1ccccc1)C1C(C#N)=C(N)OC2=C1C(=O)CC(C)(C)C2 (configuration not stated)	i	0.8	-10.1	-0.6	-7.7	0.6
CCOC(=S)SCC(=O)Nc1nc(-c2ccccc2)cs1	i	-5.1	34.6	-0.1	66.6*	-16.6
CCN(CCCNC(=O)CCc1nc(-c2ccc(OC)cc2)no1)c1cccc(C)c1	i	15.4	39.1	0.6	61.6*	-16.7
Cc1cc(NC(=O)c2ccc(Cl)cc2)cc(C)c1OCC(=O)N1CCOCC1	·	·	22.6	·	54.0*	·
O=C(NCCN1CCOCC1)C(=O)NCC1OCCN1S(=O)(=O)c1ccccc1 (configuration not stated)	·	·	-5.3	·	-4.1	·
CCOC(=O)c1cc2c(nc1N)CCCC2	i	-25.2	0.9	·	8.3	-10.2
CCOC(=O)c1c(NC(=O)OC)sc(C(=O)N(CC)CC)c1C	i	6.7	-71.9*	-0.1	-78.2	-5.8
CCSC1=NCCN1C(=O)C(C)(C)Oc1ccc(Cl)cc1	i	-3.5	4.3	-0.2	-2.1	-23.2
CC(C)CCN=CC1=C(O)CC(c2ccccc2)CC1=O (configuration not stated)	i	·	27.9	-0.1	66.8*	-13.9
O=C1c2cccc3c(N4CCCCC4)ccc(c23)C(=O)N1CCO	?	-101.0	83.1	0.1	109.1*	1.4
